Measured values taken from article PMC7115694 (European Journal of Medicinal Chemistry, 2010).

Experiments:
Assay type in all cases: cell-based
[1] = system: Vero cells; test: Cytotoxicity in uninfected cell cultures; conditions: cell morphology
How it was run: (§1)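 Uninfected cell cultures are exposed to serial dilutions of test compound in parallel with the virus cytopathicity assays. Cells are examined microscopically. Minimum cytotoxic concentration is the lowest concentration causing a microscopically detectable alteration of normal cell morphology.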

[2] = system: Coxsackie virus B4; test: microbe, parasite or virus in culture; conditions: Enterovirus B, B4, HeLa, read-out: EC50 Coxsackie virus B4 visual CPE score
[3] = system: Sindbis virus; test: microbe, parasite or virus in culture; conditions: Vero, read-out: EC50 Sindbis virus
[4] = system: Punta Toro virus; test: microbe, parasite or virus in culture; conditions: Vero, read-out: EC50 Punta Toro virus
[5] = system: Reovirus-1; test: organism not typed; conditions: Vero, read-out: EC50 Reovirus-1
[6] = system: HeLa cells; test: Cytotoxicity in uninfected cell cultures; conditions: cell morphology
How it was run: as §1

[7] = system: Para-influenza-3 virus; test: organism not typed; conditions: Vero, read-out: EC50 Para-influenza-3 virus
[8] = system: Feline Herpes virus; test: organism not typed; conditions: for EC50: CRFK, read-out: EC50 Feline Corona Virus
[9] = system: B. subtilis; test: Minimum bactericidal concentration; conditions: static when MBC 3-fold higher than MIC
[10] = system: Aspergillus niger; test: MIC by tube dilution method; conditions: observed, A. niger, 25 °C 7 d
[11] = system: S. aureus; test: Minimum bactericidal concentration; conditions: static when MBC 3-fold higher than MIC
[12] = system: Bacillus subtilis; test: MIC by tube dilution method; conditions: observed, B. subtilis, 37 °C 24 h
How it was run: (§2)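 Test compound is diluted in double strength nutrient broth (I.P.) by tube dilution, with ciprofloxacin as reference. Samples incubated at 37 °C for 24 h. MIC is the lowest concentration inhibiting microbial growth, transformed into pMIC for analysis.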

[13] = system: Staphylococcus aureus; test: MIC by tube dilution method; conditions: observed, S. aureus, 37 °C 24 h
[14] = system: HEL cells; test: Cytotoxicity in uninfected cell cultures; conditions: microscopically detectable alteration of cell morphology
How it was run: as §1

[15] = system: S. aureus, B. subtilis and E. coli; test: Average antibacterial activity; conditions: average antibacterial activity (pMICsa + pMICbs + pMICec)/3
[16] = system: Escherichia coli; test: MIC by tube dilution method; conditions: observed, E. coli, 37 °C 24 h
How it was run: as §2

[17] = system: S. aureus, B. subtilis, E. coli, C. albicans and A. niger; test: Average antimicrobial activity; conditions: mean of five pMIC values
[18] = system: C. albicans and A. niger; test: Average antifungal activity; conditions: average antifungal activity (pMICca + pMICan)/2
[19] = system: Candida albicans; test: MIC by tube dilution method; conditions: observed, C. albicans, 37 °C 48 h
[20] = system: Vaccinia virus; test: microbe, parasite or virus in culture; conditions: Orthopoxvirus vaccinia, HEL, read-out: EC50 Vaccinia virus
[21] = system: Vesicular stomatitis virus; test: microbe, parasite or virus in culture; conditions: HEL, read-out: EC50 Vesicular stomatitis virus
[22] = system: Herpes simplex virus-2 (G); test: microbe, parasite or virus in culture; conditions: Human alphaherpesvirus 2, HEL, read-out: EC50 Herpes simplex virus-2 (G)
[23] = system: Herpes simplex virus-1 (KOS); test: microbe, parasite or virus in culture; conditions: Human alphaherpesvirus 1, HEL, read-out: EC50 Herpes simplex virus-1 (KOS)
[24] = system: Feline Corona virus (FIPV); conditions: CRFK cell cultures, MTS assay

Molecule: Nc1ncnc2c1ncn2C[C@H](O)CO [(S)-DHPA]
- Minimum cytotoxic concentration [1]: >250 µM
- EC50 [2]: > 250 µM
- EC50 [3]: > 250 µM
- EC50 [4]: > 250 µM
- EC50 [5]: > 250 µM
- Cytotoxicity Minimum cytotoxic concentration [6]: >250 µM
- EC50 [7]: > 250 µM

Molecule: CCCCC(=O)n1c(-c2ccc(S(=O)(=O)O)cc2)nc2ccccc21 [Compound 17]
- EC50 [8]: > 100 µg/mL
- bacteriostatic/bactericidal action against B. subtilis [9]: active bacteriocidal agents
- Minimum cytotoxic concentration [1]: >100 µg/mL
- pMICan [10]: 1.16
- bacteriostatic/bactericidal action against S. aureus [11]: active bacteriocidal agents
- pMICbs [12]: 1.76
- pMICsa [13]: 1.76
- Minimum cytotoxic concentration [14]: >100 µg/mL
- pMICab [15]: 1.76
- pMICec [16]: 1.76
- EC50 [5]: > 100 µg/mL
- Cytotoxicity Minimum cytotoxic concentration [6]: >100 µg/mL
- EC50 [7]: > 100 µg/mL
- pMICam [17]: 1.58
- pMICaf [18]: 1.31
- pMICca [19]: 1.46

Molecule: NC(=O)c1ncn([C@@H]2O[C@H](CO)[C@@H](O)[C@H]2O)n1 [Ribavirin]
- Minimum cytotoxic concentration [1]: >250 µM
- EC50 [20]: 10 µM
- EC50 [21]: > 250 µM
- EC50 [22]: 2 µM
- EC50 [3]: > 250 µM
- Minimum cytotoxic concentration [14]: >250 µM
- Cytotoxicity Minimum cytotoxic concentration [6]: >250 µM
- EC50 [23]: 1 µM
- EC50 [7]: 95 µM

Molecule: Nc1nc(O)c2ncn(COC(CO)CO)c2n1 [Ganciclovir]
- EC50 [20]: > 100 µM
- EC50 [21]: > 100 µM
- EC50 [22]: 0.03 µM
- Minimum cytotoxic concentration [14]: >100 µM
- EC50 [23]: 0.03 µM

Molecule: Cc1ccc(C(=O)n2c(-c3ccc(S(=O)(=O)O)cc3)nc3ccccc32)cc1 [Compound 11]
- EC50 [8]: > 100 µg/mL
- bacteriostatic/bactericidal action against B. subtilis [9]: active bacteriocidal agents
- Minimum cytotoxic concentration [1]: >100 µg/mL
- pMICan [10]: 0.89
- pMICbs [12]: 1.95
- pMICsa [13]: 2.10
- Minimum cytotoxic concentration [14]: >100 µg/mL
- pMICab [15]: 2.05
- pMICec [16]: 2.10
- EC50 [5]: > 100 µg/mL
- Cytotoxicity Minimum cytotoxic concentration [6]: >100 µg/mL
- EC50 [7]: > 100 µg/mL
- pMICam [17]: 1.71
- pMICaf [18]: 1.20
- pMICca [19]: 1.50

Molecule: O=c1[nH]c(=O)n([C@H]2C[C@H](O)[C@@H](CO)O2)cc1/C=C/Br [Brivudin]
- EC50 [20]: 112 µM
- EC50 [21]: > 250 µM

Molecule: Nc1ccn(C[C@@H](CO)OCP(=O)(O)O)c(=O)n1 [Cidofovir]
- EC50 [20]: > 250 µM
- EC50 [21]: > 250 µM
- EC50 [22]: 0.2 µM
- EC50 [23]: 0.4 µM

Molecule: Cc1ccc(S(=O)(=O)n2c(-c3ccc(S(=O)(=O)O)cc3)nc3ccccc32)cc1 [Compound 20]
- EC50 [8]: > 100 µg/mL
- Minimum cytotoxic concentration [1]: >100 µg/mL
- pMICan [10]: 1.23
- pMICbs [12]: 1.84
- EC50 [3]: > 100 µg/mL
- pMICsa [13]: 1.84
- Minimum cytotoxic concentration [14]: >100 µg/mL
- pMICab [15]: 1.74
- pMICec [16]: 1.54
- EC50 [5]: > 100 µg/mL
- Cytotoxicity Minimum cytotoxic concentration [6]: >100 µg/mL
- EC50 [7]: > 100 µg/mL
- pMICam [17]: 1.60
- pMICaf [18]: 1.39
- pMICca [19]: 1.54

Molecule: Cc1ccccc1C(=O)n1c(-c2ccc(S(=O)(=O)O)cc2)nc2ccccc21 [Compound 10]
- EC50 [8]: > 100 µg/mL
- Minimum cytotoxic concentration [1]: >100 µg/mL
- pMICan [10]: 1.20
- bacteriostatic/bactericidal action against S. aureus [11]: active bacteriocidal agents
- pMICbs [12]: 2.10
- pMICsa [13]: 2.10
- Minimum cytotoxic concentration [14]: >100 µg/mL
- pMICab [15]: 2.10
- pMICec [16]: 2.10
- EC50 [5]: > 100 µg/mL
- Cytotoxicity Minimum cytotoxic concentration [6]: >100 µg/mL
- EC50 [7]: > 100 µg/mL
- pMICam [17]: 1.80
- pMICaf [18]: 1.35
- pMICca [19]: 1.50

Molecule: C=CC(=O)n1c(-c2ccc(S(=O)(=O)O)cc2)nc2ccccc21 [Compound 13]
- EC50 [8]: > 20 µg/mL
- Minimum cytotoxic concentration [1]: >100 µg/mL
- pMICan [10]: 1.12
- pMICbs [12]: 2.02
- pMICsa [13]: 1.72
- Minimum cytotoxic concentration [14]: 100 µg/mL
- pMICab [15]: 2.02
- pMICec [16]: 2.32
- EC50 [5]: > 100 µg/mL
- Cytotoxicity Minimum cytotoxic concentration [6]: >100 µg/mL
- EC50 [7]: > 100 µg/mL
- pMICam [17]: 1.72
- pMICaf [18]: 1.27
- pMICca [19]: 1.42

B1: UDA (protein, UniProt P11218 24-372, looked up)
Lectin/endochitinase 1: QRCGSQGGGGTCPALWCCSIWGWCGDSEPYCGRTCENKCWSGERSDHRCGAAVGNPPCGQDRCCSVHGWCGGGNDYCSGSKCQYRCSSSVRGPRVALSGNSTANSIGNVVVTEPLFDQMFSHRKDCPSQGFYSYHSFLVAAESFPAFGTIGDVATRKREVAAFLAHISQATSGERSDVENPHAWGLCHINTTTVTENDFCTSSDWPCAAGKKYSPRGPIQLTHNFNYGLAGQAIGEDLIQNPDLVEKDPIISFKTALWFWMSQHDNKPSCHDIVLNANSAANRIPNKGVIGNIISRAFGHDDFAVRSSSIGFYKRYCDMLGVSYGHDLKYWFDNTPSSEFQRIQMRVAA
- EC50 Feline Corona Virus ([8]; CRFK cell cultures, MTS assay): 0.4 µg/mL
- EC50 Feline Herpes Virus (FIPV) [24]: 1.5 µg/mL
